High-throughput results from PubChem.
Sampled rows, rich in hits. Any-hit rate of the full collection: about 6.8%.
ALR inh: human ALR oxidase inhibition via reduced H2O2; P55789; purified ALR, DTT oxidation, H2O2 HRP-luminol luminescence; inhibition, % (test concentration not listed); actives 3.8% (n = 290,000); AID 485317;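 active = mean replicate inhibition above about 79%, with every replicate also reaching it, limit read from the data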
HSF-1 act: increases HSF-1 driven luciferase reporter signal; actives 1.7% (n = 300,000); NIH3T3-HGL HSF-1 luciferase reporter, MG132, 8 h; 100% = twice DMSO control signal; activation, % at 9 µM; AID 504408;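 active = mean replicate activation of at least 50% with a set share of replicates each reaching 50%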;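 also: 0% = median of the neutral control wells and 100% = twice that signal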
AI-2 QS mod: Vibrio harveyi AI-2 quorum sensing modulation | AID 2094 | actives 0.4% (n = 300,000) | activity change, % at 7.5 µM | Vibrio harveyi JMH597 AI-2 luminescence/OD600 ratio, 9 h; stronger effect = lower value; strain lacks LuxN and CqsS sensors; 0 = neutral-control median; in the data active = activity change below about -75%, passing the limit was not always enough;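 also: luminescence divided by OD600 gain over 9 h not by final OD600 alone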
core dimer inh: blocks dimerization of HCV core protein; AID 1899; inhibition, % at 5 µM; TR-FRET GST/Flag-core106 dimerization, 1536-well; actives 0.33% (n = 300,000);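 active = inhibition above the mean of all tested compounds plus 3 SD, set per screening campaign, cut at about 45% in these data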
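Test system: GST/Flag-tagged HCV core106 proteins; Medium: KF-containing HEPES buffer, pH 7.45, DTT, CHAPS, BSA; Times: compound-protein-antibody incubation 4 h at 22.5 °C; Detection: TR-FRET 671 and 617 nm emission; Benchmarks: wells lacking GST-core106 and wells with excess unlabelled core106.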
PHOSPHO1 block: PHOSPHO1 (human) inhibition. Q8TCT1. recombinant PHOSPHO1, absorbance phosphatase assay. inhibition, % at 13.3 µM. actives 1.1% (n = 290,000). AID 1565; in the data active = inhibition above about 60%
Target sequence (Q8TCT1 whole entry, looked up): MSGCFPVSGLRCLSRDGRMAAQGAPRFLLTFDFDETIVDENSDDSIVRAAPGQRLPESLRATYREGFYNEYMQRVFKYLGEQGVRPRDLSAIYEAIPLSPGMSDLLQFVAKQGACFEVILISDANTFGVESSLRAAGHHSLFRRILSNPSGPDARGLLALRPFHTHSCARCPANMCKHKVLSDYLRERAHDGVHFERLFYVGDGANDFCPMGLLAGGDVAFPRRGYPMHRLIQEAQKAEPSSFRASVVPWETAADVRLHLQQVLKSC
HSF1 inh: HSF1 inhibition. NIH3T3-HGL HSE-luciferase, MG132-induced, luminescence 8 h; stronger effect = lower value. AID 2098. actives 0.77% (n = 300,000). activity change, negative = inhibition, % at 7.5 µM (by protocol);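 active = more than half of replicate wells show activity change below -50%, luminescence cut by over half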;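 also: luciferase reports HSF-1 transcriptional activity via heat shock element; 0% = median of DMSO wells and -100% = zero luminescence signal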
* hit, by the source's call; ? = inconclusive; . = not tested or not shown.

SMILES	ALR inh	HSF-1 act	AI-2 QS mod	core dimer inh	PHOSPHO1 block	HSF1 inh
O=S(=O)(c1ccc(Br)cc1)N1CCN=C1SCc1cccnc1	?	3.2	5.1	4.4	-3.9	4.1
CCOC(=O)c1cc(NC(=O)CC(C)(C)CC(=O)O)ccc1N1CCCCC1	-0.1	2.2	34.9	4.8	29.0	-3.1
COC(=O)c1cc(S(=O)(=O)N2CCN(C(=O)c3ccco3)CC2)cn1C	-14.2	-2.0	8.4	2.3	22.6	-1.4
CCOC(=O)CCC(=O)Nc1cc(S(=O)(=O)N2CCOCC2)ccc1N1CCCCC1	0.5	.	.	.	.	.
CC(=O)C1=C(c2ccccc2)NC(=S)NC1c1cc(Cl)c(OC(C)C)c(Cl)c1 (stereo unspecified)	12.1	29.2	21.1	2.3	-6.4	8.1
O=C(CSc1nc2[nH]ncc2c(=O)[nH]1)Nc1cccc(Cl)c1	2.0	0.3	5.5	-7.0	.	-2.0
COc1cc(CNc2ccc3[nH]c(=O)[nH]c3c2)ccc1OCc1ccc(Cl)cc1	50.5	82.7*	28.5	-16.7	24.1	58.3
CCc1nc2ccc(C(=O)N3CCN(CC)CC3)cc2nc1CC	0.5	-2.5	28.9	-3.1	23.9	0.4
Cc1cc(/C=C2\SC(=S)NC2=O)c(C)n1-c1ccccc1	.	34.4	26.6	7.8	-48.3	12.0
O=C(CSc1ccc(-c2ccccn2)nn1)Nc1cccc(F)c1	-1.9	-6.5	-0.2	-0.8	61.0*	14.6
CSc1cc(-c2ccco2)oc1C(=O)c1ccco1	-1.5	51.1*	35.4	0.8	.	21.2
CCOC(=O)N1CCN(S(=O)(=O)c2cccs2)CC1	-4.7	-17.8	12.9	-6.7	16.1	-9.1
CCn1c2ccccc2c2cc(NC(=O)CSc3nnc(C4CC4)n3Cc3ccco3)ccc21	97.6*	19.9	17.1	36.9	-6.9	16.3
Cc1cc(NC(=O)C(C)Sc2nc(-c3ccccc3)cc(=O)[nH]2)no1 (stereo unspecified)	2.0	10.4	-6.2	-2.3	12.0	4.3
Cc1csc(Nc2ccccc2)[n+]1-c1ccccc1	98.8*	18.7	12.6	0.3	31.7	20.2
O=S(=O)(NCC(c1cccnc1)N1CCN(c2ccccc2)CC1)c1cccs1 (stereo unspecified)	98.0*	-1.2	33.7	7.3	-10.9	-6.6
CNS(=O)(=O)c1cc(NC(=O)c2cncn2-c2ccccc2)ccc1C	-3.1	-11.1	18.4	-15.9	40.5	-7.2
Cc1cc(C)cc(N(CC(=O)Nc2ccc(Br)cc2)S(=O)(=O)c2c(C)[nH]c(=O)[nH]c2=O)c1	-1.2	-71.3	28.6	5.5	42.2	-63.0*
Cc1ccc(S(=O)(=O)Nc2cc3c(C(=O)Nc4ccccc4)c(C)oc3c3ccccc23)cc1	0.2	36.8	31.9	50.1*	9.1	19.6
Cc1cc([N+](=O)[O-])cc2c1NC(=O)C2(O)N1CCOCC1 (stereo unspecified)	-38.6	-16.1	0.2	-1.1	12.5	-7.2
CC1=NN(C(N)=S)C(=O)C1N=Nc1cccc(Cl)c1 (stereo unspecified)	90.2*	22.6	6.5	-3.9	31.3	19.4
Cc1ccc(C(=O)NCc2ccccc2)cc1Br	-0.8	0.3	-77.5*	-2.6	-5.7	10.6
Nc1cccc(C(=O)Nc2ccc3nc(-c4cccnc4)[nH]c3c2)c1	99.3*	7.3	6.1	1.9	-24.2	-4.1
O=C1NC(c2ccco2)Nc2ccccc21 (stereo unspecified)	-3.3	17.8	21.7	-7.8	3.6	2.3
C#CCn1c(=NC(=O)c2ccc(S(=O)(=O)N3CCCc4ccccc43)cc2)sc2cc(S(N)(=O)=O)ccc21	0.3	53.4*	1.4	52.5*	5.6	5.6
O=C(COc1ccc(S(=O)(=O)N2CCOCC2)cc1)N1CCc2ccccc2C1	-8.8	4.2	11.3	2.3	22.5	-0.3
